Measured values published in PMC12783166 (Clinical Pharmacokinetics, 2025).

Assays:
[1] = Individual predicted steady-state exposures; format: in vivo, human; conditions: for AUC / Cmax: human, plasma, oral
Outline: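 Steady-state AUC24, Ctrough, Cmax and Cavg were derived from each individual's Bayesian post hoc estimates from the final three-compartment population PK model, with sequential zero-/first-order lagged absorption. Values are summarised per […] as mean (SD) and median (5th–95th percentile).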

[2] = tested on: P-gp; conditions: cited from earlier work
[3] = tested on: calcitonin gene-related peptide receptor; conditions: plasma concentration threshold; cited from earlier work
[4] = tested on: cytochrome P450 3A4 (CYP3A4); conditions: cited from earlier work
[5] = tested on: OAT1; conditions: cited from earlier work

For `C[C@@H]1[C@H](c2c(F)ccc(F)c2F)C[C@H](NC(=O)c2cnc3c(c2)C[C@@]2(C3)C(=O)Nc3ncccc32)C(=O)N1CC(F)(F)F` [atogepant, Atogepant], the “Ctrough, Mean (SD)” value ([1]; CGP-MD-01 EM, 30 mg QD) was 11.2 (16) ng/mL, the “Ctrough, Median (5th to 95th percentile)” value ([1]; CGP-MD-01 EM, 30 mg QD) was 8.97 (3.68–203) ng/mL and the “Time above ½EC90 (4.2 ng/mL or 7 nM), Mean (SD)” value (“Time above ½EC90 … (SD)” below) ([1]; CGP-MD-01 EM, 30 mg QD) was 24.0 (0.19) hr. For the same compound, the “Time above ½EC90 (4.2 ng/mL or 7 nM), Median (5th to 95th percentile)” value (“Time above ½EC90 … (5th to 95th percentile)” below) ([1]; CGP-MD-01 EM, 30 mg QD) was 24.0 (21.5–24.0) hr, the “Cavg, Mean (SD)” value ([1]; CGP-MD-01 EM, 60 mg BID) was 331 (200) ng/mL and the “Ctrough, Mean (SD)” value ([1]; CGP-MD-01 EM, 60 mg BID) was 133 (140) ng/mL. The “Ctrough, Median (5th to 95th percentile)” value ([1]; CGP-MD-01 EM, 60 mg BID) was 101 (26.1–972) ng/mL, the “Time above ½EC90 … (SD)” value ([1]; CGP-MD-01 EM, 60 mg BID) was 12.0 (0.0) hr and the “Time above ½EC90 … (5th to 95th percentile)” value ([1]; CGP-MD-01 EM, 60 mg BID) was 12.0 (12.0–12.0) hr. For the same compound, the “Cavg, Mean (SD)” value ([1]; CGP-MD-01 EM, 60 mg QD) was 152 (93) ng/mL, the “Cavg, Median (5th to 95th percentile)” value ([1]; CGP-MD-01 EM, 60 mg QD) was 144 (39.5–992) ng/mL and the “Ctrough, Mean (SD)” value ([1]; CGP-MD-01 EM, 60 mg QD) was 23.6 (30) ng/mL. The “Ctrough, Median (5th to 95th percentile)” value ([1]; CGP-MD-01 EM, 60 mg QD) was 19.5 (5.07–335) ng/mL, the “Time above ½EC90 … (SD)” value ([1]; CGP-MD-01 EM, 60 mg QD) was 24.0 (0.0) hr and the “Time above ½EC90 … (5th to 95th percentile)” value ([1]; CGP-MD-01 EM, 60 mg QD) was 24.0 (24.0–24.0) hr. The “Cavg, Mean (SD)” value ([1]; ELEVATE EM, 60 mg QD) was 147 (75) ng/mL, the “Cavg, Median (5th to 95th percentile)” value ([1]; ELEVATE EM, 60 mg QD) was 138 (12.5–474) ng/mL and the “Ctrough, Mean (SD)” value ([1]; ELEVATE EM, 60 mg QD) was 15.4 (13) ng/mL. For the same compound, the “Ctrough, Median (5th to 95th percentile)” value ([1]; ELEVATE EM, 60 mg QD) was 13.4 (2.70–98.1) ng/mL, the “Time above ½EC90 … (SD)” value ([1]; ELEVATE EM, 60 mg QD) was 23.9 (0.79) hr and the “Time above ½EC90 … (5th to 95th percentile)” value ([1]; ELEVATE EM, 60 mg QD) was 24.0 (17.5–24.0) hr. The “Cavg, Mean (SD)” value ([1]; PROGRESS CM, 30 mg BID) was 157 (87) ng/mL, the “Cavg, Median (5th to 95th percentile)” value ([1]; PROGRESS CM, 30 mg BID) was 135 (33.1–571) ng/mL and the “Ctrough, Mean (SD)” value ([1]; PROGRESS CM, 30 mg BID) was 56.1 (43) ng/mL. For the same compound, the “Ctrough, Median (5th to 95th percentile)” value ([1]; PROGRESS CM, 30 mg BID) was 42.4 (8.87–269) ng/mL, the “Time above ½EC90 … (SD)” value ([1]; PROGRESS CM, 30 mg BID) was 24.0 (0.0) hr and the “Time above ½EC90 … (5th to 95th percentile)” value ([1]; PROGRESS CM, 30 mg BID) was 24.0 (24.0–24.0) hr. For the same compound, the “Cavg, Mean (SD)” value ([1]; PROGRESS CM, 60 mg QD) was 139 (85) ng/mL, the “Cavg, Median (5th to 95th percentile)” value ([1]; PROGRESS CM, 60 mg QD) was 120 (21.9–908) ng/mL and the “Ctrough, Mean (SD)” value ([1]; PROGRESS CM, 60 mg QD) was 18.8 (24) ng/mL. For the same compound, the “Ctrough, Median (5th to 95th percentile)” value ([1]; PROGRESS CM, 60 mg QD) was 14.4 (2.23–287) ng/mL, the “Time above ½EC90 … (SD)” value ([1]; PROGRESS CM, 60 mg QD) was 23.9 (0.88) hr and the “Time above ½EC90 … (5th to 95th percentile)” value ([1]; PROGRESS CM, 60 mg QD) was 24.0 (15.5–24.0) hr. It also gave an AUC ([1]; 10 mg, AUC24, Mean (SD), ADVANCE EM, 10 mg QD) of 525 ng·h/mL, an AUC ([1]; 10 mg, AUC24, Mean (SD), CGP-MD-01 EM, 10 mg QD) of 461 ng·h/mL and an AUC ([1]; 10 mg, AUC24, Median (5th to 95th percentile), ADVANCE EM, 10 mg QD) of 464 ng·h/mL. For the same compound, the AUC ([1]; 10 mg, AUC24, Median (5th to 95th percentile), CGP-MD-01 EM, 10 mg QD) was 464 ng·h/mL, the Cmax ([1]; 10 mg, Mean (SD), ADVANCE EM, 10 mg QD) was 81.7 ng/mL and the Cmax ([1]; 10 mg, Mean (SD), CGP-MD-01 EM, 10 mg QD) was 74.5 ng/mL. It also gave a Cmax ([1]; 10 mg, Median (5th to 95th percentile), ADVANCE EM, 10 mg QD) of 73.3 ng/mL, a Cmax ([1]; 10 mg, Median (5th to 95th percentile), CGP-MD-01 EM, 10 mg QD) of 73.9 ng/mL and an AUC ([1]; 30 mg, AUC24, Mean (SD), ADVANCE EM, 30 mg QD) of 1830 ng·h/mL. It also gave an AUC ([1]; 30 mg, AUC24, Mean (SD), CGP-MD-01 EM, 30 mg BID) of 3900 ng·h/mL, an AUC ([1]; 30 mg, AUC24, Mean (SD), CGP-MD-01 EM, 30 mg QD) of 1710 ng·h/mL and an AUC ([1]; 30 mg, AUC24, Median (5th to 95th percentile), ADVANCE EM, 30 mg QD) of 1560 ng·h/mL. The AUC ([1]; 30 mg, AUC24, Median (5th to 95th percentile), CGP-MD-01 EM, 30 mg BID) was 3180 ng·h/mL, the AUC ([1]; 30 mg, AUC24, Median (5th to 95th percentile), CGP-MD-01 EM, 30 mg QD) was 1590 ng·h/mL and the AUC ([1]; 30 mg, AUC24, Median (5th to 95th percentile), PROGRESS CM, 30 mg BID) was 3230 ng·h/mL. It also gave a Cmax ([1]; 30 mg, Mean (SD), ADVANCE EM, 30 mg QD) of 271 ng/mL, a Cmax ([1]; 30 mg, Mean (SD), CGP-MD-01 EM, 30 mg BID) of 327 ng/mL and a Cmax ([1]; 30 mg, Mean (SD), CGP-MD-01 EM, 30 mg QD) of 260 ng/mL. It also gave a Cmax ([1]; 30 mg, Median (5th to 95th percentile), ADVANCE EM, 30 mg QD) of 244 ng/mL, a Cmax ([1]; 30 mg, Median (5th to 95th percentile), CGP-MD-01 EM, 30 mg BID) of 284 ng/mL and a Cmax ([1]; 30 mg, Median (5th to 95th percentile), CGP-MD-01 EM, 30 mg QD) of 247 ng/mL. For the same compound, the Cmax ([1]; 30 mg, Median (5th to 95th percentile), PROGRESS CM, 30 mg BID) was 296 ng/mL, the AUC ([1]; 60 mg, AUC24, Mean (SD), ADVANCE EM, 60 mg QD) was 3740 ng·h/mL and the AUC ([1]; 60 mg, AUC24, Mean (SD), CGP-MD-01 EM, 60 mg BID) was 7940 ng·h/mL. The AUC ([1]; 60 mg, AUC24, Mean (SD), CGP-MD-01 EM, 60 mg QD) was 3640 ng·h/mL, the AUC ([1]; 60 mg, AUC24, Mean (SD), ELEVATE EM, 60 mg QD) was 3530 ng·h/mL and the AUC ([1]; 60 mg, AUC24, Median (5th to 95th percentile), ADVANCE EM, 60 mg QD) was 3220 ng·h/mL. For the same compound, the AUC ([1]; 60 mg, AUC24, Median (5th to 95th percentile), CGP-MD-01 EM, 60 mg BID) was 6900 ng·h/mL, the AUC ([1]; 60 mg, AUC24, Median (5th to 95th percentile), CGP-MD-01 EM, 60 mg QD) was 3450 ng·h/mL and the AUC ([1]; 60 mg, AUC24, Median (5th to 95th percentile), ELEVATE EM, 60 mg QD) was 3310 ng·h/mL. It also gave an AUC ([1]; 60 mg, AUC24, Median (5th to 95th percentile), PROGRESS CM, 60 mg QD) of 2900 ng·h/mL, a Cmax ([1]; 60 mg, Mean (SD), ADVANCE EM, 60 mg QD) of 561 ng/mL and a Cmax ([1]; 60 mg, Mean (SD), CGP-MD-01 EM, 60 mg BID) of 634 ng/mL. For the same compound, the Cmax ([1]; 60 mg, Mean (SD), CGP-MD-01 EM, 60 mg QD) was 545 ng/mL, the Cmax ([1]; 60 mg, Median (5th to 95th percentile), ADVANCE EM, 60 mg QD) was 504 ng/mL and the Cmax ([1]; 60 mg, Median (5th to 95th percentile), PROGRESS CM, 60 mg QD) was 504 ng/mL. The Transporter substrate status [2] was “substrate”, the “EC90 (effective concentration that results in 90% inhibition of the CGRP receptor)” value [3] was 8.4 ng/mL and the Metabolizing enzyme [4] was “primarily metabolized by cytochrome P450 3A4 (CYP3A4)”. The Transporter substrate status [5] was “substrate”.
